From paper PMC5520516 (British Journal of Cancer, 2017)
Structures can show the parent of a compound that is named as a salt. Where two headings read alike, the source gives them in different places.

Experiments:
[1] = system: NCI 60-cell line panel (60 human tumour cell lines); settings: cited from earlier work
[2] = cited from earlier work
[3] = at 30 min; ref Burger et al, 2007; cited from earlier work
[4] = system: two human renal cell cancer HTXs, a breast cancer HTX and a murine syngeneic colon cancer; settings: P<0.01; ref Burger et al, 2007; cited from earlier work
[5] = system: well-vascularised breast cancer HTX; assay: Antitumour activity in well-vascularised breast cancer HTX; assay type: in vivo, human; settings: for antitumour activity at tolerated doses / antitumour activity at toxic dose levels: SD, i.p.
microtubules = settings: ref Bonezzi et al, 2009; cited from earlier work
endothelial cell = settings: in vitro; ref Bonezzi et al, 2009; cited from earlier work
tumour blood vessels = settings: in vivo; ref Bonezzi et al, 2009; cited from earlier work
[6] = system: NCI 60-cell line panel (60 human tumour cell lines); assay: NCI in vitro 60-cell line screen; assay type: cell-based
Outline: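 Test compounds were run in each of the 60 human tumour cell lines for 48 h of drug exposure. The data were summarised as a mean graph with COMPARE analysis.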

[7] = Pre-formulation / solubility; assay type: physicochemical
[8] = system: doxorubicin-resistant, oestrogen receptor negative human breast cancer xenograft MT-3/ADR; assay: Antitumour activity in MT-3/ADR xenograft; assay type: in vivo
advanced cancer = settings: phase I, ref Seckl et al, 2012, cited from earlier work
[9] = ref Bradshaw and Westwell, 2004

Cc1cc(-c2nc3cc(F)ccc3s2)ccc1N [5F 203]
GI50 ([1]; NCI 60-cell line screen, ref Bradshaw and Westwell, 2004): low nanomolar
selectivity in NCI 60-cell line screen [1, 9]: selectivity against breast and ovarian cancer sub-panels

COc1ccc(/C=C\c2cc(OC)c(OC)c(OC)c2)cc1O [Combretastatin A-4, reference compound]
solubility ([2]; ref Dark et al, 1997, Tozer et al, 2002): poorly soluble

COc1ccc(C2=CN3C(=O)c4cc(OC)c(OC)cc4N=C[C@@H]3C2)cc1 [DRH-417]
IC50 ([1]; read-out: mean IC50, NCI 60-cell line panel, ref Burger et al, 2007): 3 nM
peak plasma concentration [3]: 171 nM
antitumour activity in vivo [4]: marked activity

COc1ccc(-c2cncn2-c2cc(OC)c(OC)c(OC)c2)cc1 [NSC733436]
antitumour activity at tolerated doses [5]: moderate
antitumour activity at toxic dose levels [5]: more pronounced
effect on microtubules (microtubules): disorganised microtubules
effect on endothelial cell morphology and capillary formation (endothelial cell): selectively affected endothelial cell morphology and capillary formation
blood vessel shutdown and tumour necrosis (tumour blood vessels): caused blood vessel shutdown and tumour necrosis

COc1ccc(-c2cncn2-c2cc(OC)c(OC)c(OC)c2)cc1F [NSC736359]
antitumour activity at tolerated doses [5]: moderate
antitumour activity at toxic dose levels [5]: more pronounced
effect on microtubules (microtubules): disorganised microtubules
effect on endothelial cell morphology and capillary formation (endothelial cell): selectively affected endothelial cell morphology and capillary formation
blood vessel shutdown and tumour necrosis (tumour blood vessels): caused blood vessel shutdown and tumour necrosis

COc1cc(-n2cncc2-c2ccc3ccccc3c2)cc(OC)c1OC [NSC736992]
antitumour activity at tolerated doses [5]: moderate
antitumour activity at toxic dose levels [5]: more pronounced
effect on microtubules (microtubules): disorganised microtubules
effect on endothelial cell morphology and capillary formation (endothelial cell): selectively affected endothelial cell morphology and capillary formation
blood vessel shutdown and tumour necrosis (tumour blood vessels): caused blood vessel shutdown and tumour necrosis

COc1ccc2c(c1)[nH]c(=O)c1c3ccccc3cn21 [NSC 734237]
differential activity [6]: reasonable, but inconclusive
solubility [7]: quite insoluble
antitumour activity at the MTD ([8]; MTD, i.p., d8–12, 15–19): significant activity
antitumour activity ([8]; i.p., d8–12, 15–19): dose-dependent antitumour activity
CD31+ microvessel density (immunohistochemistry) ([8]; in vivo): dose-dependent reduction
Ki-67 staining (immunohistochemistry) ([8]; in vivo): dose-dependent reduction

Cc1cc(-c2nc3cc(F)ccc3s2)ccc1NC(=O)[C@@H](N)CCCCN.Cl.Cl [Phortress]
water solubility [2, 9]: water-soluble
MTD (advanced cancer; preliminary data): not reached
tolerability (advanced cancer; preliminary data): well tolerated
patients classified as having stable disease (advanced cancer; Thirty-three per cent of the patients): 14/42

COc1cc(-n2cncc2-c2ccc3ccccc3c2)cc(OC)c1OC [water-soluble salt of NSC736992]
density (size and number) of CD31+ blood vessels ([5]; alone or in combination): not affected
efficacy in combination with carboplatin or taxol ([5]; combination with carboplatin or taxol): not increased
efficacy (additional studies) ([5]; same HTX, also with other treatment schedules): moderate to borderline
